Assay results reported in ChEMBL document CHEMBL5390273, “Discovery of a Hydroxylamine-Based Brain-Penetrant EGFR Inhibitor for Metastatic Non-Small-Cell Lung Cancer” (J Med Chem, 2023).
The source made the active and inactive calls. The calls are words filed in the database; no cut-off is given here.

Legend:
[1] = Genotoxicity in Chinese hamster CHO-K1 cells at 8 to 1000 uM incubated for 4 hrs in presence of rat liver S9 fraction by micronucleus test; assay type: toxicity, subcellular, Cricetulus griseus; details: s9, 4 h, dose 8-1000 µM
Procedure, shortened: (§1)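 CHO-K1 cells, 96-well format, exposed to 8–1000 μM for either 4 h at 37 °C with rat liver S9 or 24 h at 37 °C without S9. Micronuclei detected by high-content fluorescence imaging. Positive controls were cyclophosphamide 7.2 μM and mitomycin C 0.3 μM. One-tailed two-sample equal-variance t-test.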

[2] = Mutagenicity in Salmonella typhimurium TA100 at 5 to 50 uM incubated for 96 hrs in presence of rat liver S9 fraction by Ames fluctuation assay; assay type: toxicity, subcellular; details: salmonella enterica subsp. enterica serovar typhimurium, s9, 96 h, dose 5-50 µM
Procedure, shortened: (§2)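 Fluctuation format in 384-well plates at 37 °C for 96 h. Tested at 5, 10, 50 and 100 μM, 48 replicates per concentration, with and without rat liver S9. Revertant wells counted when OD430/OD570 > 1.0, compared with control by one-tailed Fisher's exact test. Parallel bacterial cytotoxicity test (OD650) at 0.6–100 μM, with growth below 60% of control flagged as cytotoxic.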

[3] = Toxicity in intracranial PDX BALB/c mouse model xenografted with human luciferase tagged HCC827 cells assessed as body weight loss at 10 mg/kg,po BID for 21 days; assay type: organism-based; details: in vivo, 504 h, time 21 day
Procedure, shortened: (§3)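 Female BALB/c nude mice given 3 × 10^5 HCC827-luc cells in 2 μL RPMI1640 into the right forebrain under anesthesia. Randomized on day 20 after inoculation, n = 10 per group. Dosed PO b.i.d. at 12 h intervals for 21 days in 1% methylcellulose, with vehicle control. Biweekly IVIS imaging 10 min after IP D-luciferin, plus biweekly body weight. Day-21 means compared by unpaired two-tailed t-test.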

[4] = Mutagenicity in Salmonella typhimurium TA1535 at 5 to 50 uM incubated for 96 hrs in presence of rat liver S9 fraction by Ames fluctuation assay; assay type: toxicity, subcellular; details: salmonella enterica subsp. enterica serovar typhimurium, s9, 96 h, dose 5-50 µM; procedure, shortened: as §2
[5] = Mutagenicity in Salmonella typhimurium TA1535 at 5 to 50 uM incubated for 96 hrs by Ames fluctuation assay; assay type: toxicity; details: salmonella enterica subsp. enterica serovar typhimurium, dose 5-50 µM; procedure, shortened: as §2
[6] = Mutagenicity in Salmonella typhimurium TA98 at 5 to 50 uM incubated for 96 hrs in presence of rat liver S9 fraction by Ames fluctuation assay; assay type: toxicity, subcellular; details: salmonella enterica subsp. enterica serovar typhimurium, s9, 96 h, dose 5-50 µM; procedure, shortened: as §2
[7] = Mutagenicity in Salmonella typhimurium TA98 at 5 to 50 uM incubated for 96 hrs by Ames fluctuation assay; assay type: toxicity; details: salmonella enterica subsp. enterica serovar typhimurium, dose 5-50 µM; procedure, shortened: as §2
[8] = AUC (0 to infinity) in BALB/c mouse at 30 mg/kg, po and measured upto 24 hrs by LC-MS/MS analysis; assay type: ADME, organism-based; design: dose 30 mg/kg, time < 24 hrs, route po; details: in vivo
Procedure, shortened: (§4)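 Female BALB/c nude mice or male Sprague-Dawley rats, 6–8 weeks old, n = 3 per route. IV by tail vein in DMSO:10% captisol in saline 1:99. PO by gavage in 1% methylcellulose. […] Assayed by LC-MS/MS, non-compartmental PK, mean ± SD.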

[9] = Toxicity in intracranial PDX BALB/c mouse model xenografted with human luciferase tagged HCC827 cells assessed as adverse clinical effects at 10 mg/kg,po BID for 21 days; assay type: organism-based; details: in vivo, 504 h, time 21 day; procedure, shortened: as §3
[10] = Mutagenicity in Salmonella typhimurium TA1537 at 5 to 50 uM incubated for 96 hrs in presence of rat liver S9 fraction by Ames fluctuation assay; assay type: toxicity, subcellular; details: salmonella enterica subsp. enterica serovar typhimurium, s9, 96 h, dose 5-50 µM; procedure, shortened: as §2
[11] = AUC (0 to infinity) in BALB/c mouse at 3 mg/kg, iv and measured upto 24 hrs by LC-MS/MS analysis; assay type: ADME, organism-based; design: dose 3 mg/kg, time < 24 hrs, route iv; details: in vivo; procedure, shortened: as §4
[12] = Metabolic stability in human hepatocytes assessed as metabolite formation at 10 uM incubated for 4 hrs by UHPLC-MS/MS analysis; assay type: ADME, cell-based, Hepatocyte
Procedure, shortened: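 Human hepatocytes at 1.0 × 10^6 cells/mL incubated with compound at 10 μM for 0, 120 and 240 min at 37 °C. Quenched with 2 volumes of acetonitrile, centrifuged at 16,000g for 15 min, and supernatant analyzed by UHPLC-MS/MS.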

[13] = Mutagenicity in Salmonella typhimurium TA100 at 5 to 50 uM incubated for 96 hrs by Ames fluctuation assay; assay type: toxicity; details: salmonella enterica subsp. enterica serovar typhimurium, dose 5-50 µM; procedure, shortened: as §2
[14] = AUC (0 to infinity) in Sprague-Dawley rat at 2 mg/kg, iv and measured upto 24 hrs by LC-MS/MS analysis; assay type: ADME, organism-based; design: dose 2 mg/kg, time < 24 hrs, route iv; details: in vivo; procedure, shortened: as §4
[15] = Mutagenicity in Salmonella typhimurium TA1537 at 5 to 50 uM incubated for 96 hrs by Ames fluctuation assay; assay type: toxicity; details: salmonella enterica subsp. enterica serovar typhimurium, dose 5-50 µM; procedure, shortened: as §2
HCC827 = assay: Antitumor activity against human luciferase tagged HCC827 cells xenografted in intracranial PDX BALB/c mouse model assessed as tumor regression at 10 mg/kg,po BID for 21 days by Bioluminescence imaging analysis; assay type: functional, organism-based; details: time 21.0 day; procedure, shortened: as §3
[16] = Genotoxicity in Chinese hamster CHO-K1 cells at 8 to 1000 uM incubated for 24 hrs by micronucleus test; assay type: toxicity, cell-based, Cricetulus griseus; details: cho-k1, 24 h, dose 8-1000 µM; procedure, shortened: as §1
[17] = Mutagenicity in Salmonella typhimurium TA98 at 5 to 100 uM incubated for 96 hrs in presence of rat liver S9 fraction by Ames fluctuation assay; assay type: toxicity, subcellular; details: salmonella enterica subsp. enterica serovar typhimurium, s9, 96 h, dose 5-100 µM; procedure, shortened: as §2
[18] = Unbound brain-to-plasma concentration ratio in Han Wistar rat at 10 mg/kg,po and measured after 16 hrs by LC-MS/MS analysis; assay type: ADME, organism-based; details: read-out: K(p,uu,brain)
[19] = Mutagenicity in Salmonella typhimurium TA1535 at 5 to 100 uM incubated for 96 hrs in presence of rat liver S9 fraction by Ames fluctuation assay; assay type: toxicity, subcellular; details: salmonella enterica subsp. enterica serovar typhimurium, s9, 96 h, dose 5-100 µM; procedure, shortened: as §2
[20] = Mutagenicity in Salmonella typhimurium TA1537 at 5 to 100 uM incubated for 96 hrs by Ames fluctuation assay; assay type: toxicity; details: salmonella enterica subsp. enterica serovar typhimurium, dose 5-100 µM; procedure, shortened: as §2
[21] = Mutagenicity in Salmonella typhimurium TA98 at 5 to 100 uM incubated for 96 hrs by Ames fluctuation assay; assay type: toxicity; details: salmonella enterica subsp. enterica serovar typhimurium, dose 5-100 µM; procedure, shortened: as §2
[22] = Mutagenicity in Salmonella typhimurium TA1537 at 5 to 100 uM incubated for 96 hrs in presence of rat liver S9 fraction by Ames fluctuation assay; assay type: toxicity, subcellular; details: salmonella enterica subsp. enterica serovar typhimurium, s9, 96 h, dose 5-100 µM; procedure, shortened: as §2
[23] = Mutagenicity in Salmonella typhimurium TA1535 at 5 to 100 uM incubated for 96 hrs by Ames fluctuation assay; assay type: toxicity; details: salmonella enterica subsp. enterica serovar typhimurium, dose 5-100 µM; procedure, shortened: as §2
[24] = Mutagenicity in Salmonella typhimurium TA100 at 5 to 100 uM incubated for 96 hrs in presence of rat liver S9 fraction by Ames fluctuation assay; assay type: toxicity, subcellular; details: salmonella enterica subsp. enterica serovar typhimurium, s9, 96 h, dose 5-100 µM; procedure, shortened: as §2
[25] = Mutagenicity in Salmonella typhimurium TA100 at 5 to 100 uM incubated for 96 hrs by Ames fluctuation assay; assay type: toxicity; details: salmonella enterica subsp. enterica serovar typhimurium, dose 5-100 µM; procedure, shortened: as §2
[26] = Toxicity in Sprague-Dawley rat assessed as at 5 mg/kg, po; details: in vivo
[27] = Toxicity in Sprague-Dawley rat assessed as at 1 mg/kg, iv; details: in vivo
[28] = Dissociation constant, pKa of compound by pH-metric titration method; assay type: physicochemical

Structure (SMILES)	Activity [17]	Activity [19]	Activity [20]	Activity [21]	Activity [22]	Activity [23]	Activity [24]	Activity [25]	further results
COc1cc2ncnc(Nc3cccc(Cl)c3F)c2cc1OCCON1CCN(C)CC1	–	–	–	–	–	–	–	–	Activity [1]: Non-Toxic; Activity [2]: Non-Toxic; Activity [3]: Non-Toxic; Activity [4]: Non-Toxic; Activity [5]: Non-Toxic; Activity [6]: Non-Toxic; Activity [7]: Non-Toxic; AUC(0-inf) [8]: 5.29 µM·h; Activity [9]: Non-Toxic; Activity [10]: Non-Toxic; AUC [11]: 0.866 µM·h; Drug metabolism [12]: < 5%; Activity [13]: Non-Toxic; AUC(0-inf) [14]: 0.61 µM·h; Activity [15]: Non-Toxic; Activity (HCC827): Active; Activity [16]: Non-Toxic
COc1cc2ncnc(Nc3ccc(F)c(Cl)c3)c2cc1OCCCN1CCOCC1 [GEFITINIB]	Non-Toxic	Non-Toxic	Non-Toxic	Non-Toxic	Non-Toxic	Non-Toxic	Non-Toxic	Non-Toxic	Kp uu at 16 h [18]: 0.009
COc1cc2ncnc(Nc3ccc(F)c(Cl)c3)c2cc1OCCON1CCOCC1	Non-Toxic	Non-Toxic	Non-Toxic	Non-Toxic	Non-Toxic	Non-Toxic	Non-Toxic	Non-Toxic	–
COc1cc2ncnc(Nc3cccc(Cl)c3F)c2cc1OCCON1CCOCC1	Non-Toxic	Non-Toxic	Non-Toxic	Non-Toxic	Non-Toxic	Non-Toxic	Non-Toxic	Non-Toxic	Activity [26]: Non-Toxic; Activity [27]: Non-Toxic
NO [HYDROXYAMINE]	–	–	–	–	–	–	–	–	pKa [28]: 5.9
